Assay outcomes as filed in PubChem BioAssay.
CXCR6 inh = blocks human CXCR6 beta-arrestin recruitment; O00574; CHO-K1 PathHunter CXCR6 beta-arrestin, luminescence; inhibition, % at 20 µM; 0.36% of 360,000 active; AID 602244; in the data active = inhibition above about 34%, passing the limit was not always enough;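 note: antagonist mode with CXCL16 agonist at 10 nM final; 0% = 10 nM CXCL16 with DMSO and 100% = unstimulated wells without agonist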
Target sequence (O00574 whole entry, looked up): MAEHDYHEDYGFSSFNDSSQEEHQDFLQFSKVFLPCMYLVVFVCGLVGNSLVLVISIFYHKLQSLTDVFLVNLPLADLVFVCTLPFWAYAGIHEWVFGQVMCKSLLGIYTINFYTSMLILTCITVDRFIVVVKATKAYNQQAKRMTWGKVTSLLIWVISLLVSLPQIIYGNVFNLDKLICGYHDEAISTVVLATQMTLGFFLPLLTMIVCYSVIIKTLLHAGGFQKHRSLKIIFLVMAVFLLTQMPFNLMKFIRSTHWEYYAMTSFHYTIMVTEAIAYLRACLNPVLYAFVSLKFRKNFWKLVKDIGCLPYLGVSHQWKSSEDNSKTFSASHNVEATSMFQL
EBI2 block = EBI2 (human) antagonism | P32249 | AID 651636 | EBI2 beta-arrestin recruitment, luminescence, 7a,25-OHC stimulated | 0.81% of 360,000 active | inhibition, % at 5 µM; in the data active = inhibition above about 38%;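 note: enzyme fragment complementation signal reports receptor beta-arrestin coupling in cells; 0% = agonist plus DMSO wells and 100% = wells without agonist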
Target sequence (P32249 whole entry, looked up, the tested form may be a part): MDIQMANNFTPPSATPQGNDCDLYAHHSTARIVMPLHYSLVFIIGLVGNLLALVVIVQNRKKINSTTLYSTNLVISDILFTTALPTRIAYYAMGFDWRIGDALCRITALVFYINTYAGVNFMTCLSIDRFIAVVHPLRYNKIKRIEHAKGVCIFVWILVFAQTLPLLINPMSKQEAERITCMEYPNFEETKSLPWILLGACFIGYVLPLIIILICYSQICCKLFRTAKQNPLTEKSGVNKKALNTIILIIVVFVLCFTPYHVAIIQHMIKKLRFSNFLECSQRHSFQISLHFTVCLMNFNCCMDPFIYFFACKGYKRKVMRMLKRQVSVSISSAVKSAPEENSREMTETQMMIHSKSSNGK
CCR6 antag = CCR6 (human) receptor antagonism | 0.49% of 340,000 active | inhibition, % at 20 µM | P51684 | CHO-K1 CCR6 PathHunter beta-arrestin, luminescence, CCL20-stimulated;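 active = compounds whose inhibition of the agonist-driven luminescence signal at 20 µM reaches about 50%, limit read from the data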;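 note: cells stimulated with CCL20 at 14 nM final; plate controls were DMSO with CCL20 for no effect and DMSO without agonist for full effect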
APJ ag = agonists of human APJ apelin receptor. activation, % at 20 µM. P35414. 0.11% of 330,000 active. CHO-K1 APJ PathHunter beta-arrestin, luminescence; 0% DMSO wells, 100% apelin;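 active = activation more than six SD over the plate average, tested at 20 µM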;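 note: 0% = DMSO alone and 100% = apelin-13 at 10 nM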
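Assay system – PathHunter CHO-K1 APJ (AGTRL-1) beta-arrestin reporter cells · Compound – one dose, 20 µM compound, 1% DMSO · Timing – compound 90 min 25 °C, reagent 1 h · Measured by – luminescence from split beta-galactosidase complementation, Galacton Star/Emerald II substrate · Measure – beta-arrestin recruitment to APJ as agonist activity, luminescent signal · Benchmarks – DMSO vs Apelin-13 10 nM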
APJ antagonist = APJ receptor antagonism. 0.32% of 330,000 active. inhibition, % at 20 µM. P35414. CHO-K1 APJ beta-arrestin complementation, luminescence;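 active = inhibition above about 40% at 20 µM, limit read from the data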;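 note: cells challenged with 10 nM apelin-13 agonist together with compound; plate controls were apelin-13 plus DMSO wells for no effect and DMSO wells lacking apelin-13 for full effect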
EBI2 conf = confirmation of human EBI2 receptor antagonists; shares compounds with EBI2 block; EBI2 beta-arrestin luminescence, 7a,25-OHC antagonism; inhibition, % at 5 µM; 29% of 2,400 active; AID 651997;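 active = inhibition of at least 50%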
EBI2 ag = activates EBI2, counter-screen for EBI2 antagonists | EBI2-expressing cells, agonist mode, luminescence, 60 min; 0% vehicle, 100% 7α,25-dihydroxycholesterol control | 2,400 tested, under 10 active | activation, % at 5 µM | shares compounds with EBI2 block;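 active = activation of at least 50%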
bGal counter = counter-screen for EBI2 antagonists: E. coli beta-galactosidase inhibition; shares compounds with EBI2 block; purified beta-galactosidase, luminescent Galacton Star, 15 min; inhibition, % at 5 µM; AID 652176; 1% of 2,400 active;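 active = replicate-average signal at least 3 plate SD below neutral wells, shown as high inhibition, flagging enzyme-inhibiting false positives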;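 note: 0% = DMSO wells with enzyme and 100% = wells lacking enzyme; higher means stronger loss of beta-gal luminescence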
An asterisk follows results filed as active; · = not tested or not shown. Rows were chosen to be rich in hits. Some 1.5% of all compounds tested hit in one or more screens of this group.

SMILES	CXCR6 inh	EBI2 block	CCR6 antag	APJ ag	APJ antagonist	EBI2 conf	EBI2 ag	bGal counter
O=c1[nH]c(CN2CCN(S(=O)(=O)c3ccc(Cl)cc3)CC2)nc2cc(Cl)ccc12	-10.6	89.4*	-2.2	-2.8	8.4	69.2*	0.1	8.9
O=C(c1cc2cc(F)ccc2[nH]1)N1CCC(Cc2ccccc2)CC1	-3.9	87.5*	10.8	-1.3	9.4	63.2*	0.6	5.9
CCOC(=O)N1CCN(c2ncnc3c2[nH]c2ccc(F)cc23)CC1	-13.4	4.0	11.4	7.8	-7.0	·	·	·
Cc1ccc([N+](=O)[O-])cc1N(CC(=O)Nc1ccc(S(=O)(=O)Nc2cccc(C(F)(F)F)c2)cc1)S(C)(=O)=O	-8.8	84.3*	4.9	-0.3	-14.8	65.2*	0.8	3.7
COc1cc2nc(CN3CCN(C(C)=O)CC3)[nH]c(=O)c2cc1OC	-3.2	2.8	-7.1	-1.1	8.2	·	·	·
Cc1cccc(C(=O)OCC(=O)NCC2COc3ccccc3O2)c1 (centres undefined)	4.9	-10.6	8.2	-5.0	-8.4	·	·	·
O=C(c1ccco1)N1CCc2[nH]nc(-c3ccc(Cl)cc3)c2C1	7.0	41.4*	5.7	-2.4	3.3	25.4	0.1	7.1
Cc1ccc(SCC(=O)NCCC2=CCCCC2)cc1	1.0	37.7*	3.6	-2.2	0.9	30.8	1.8	0.1
COc1ccccc1N1CCN(S(=O)(=O)CCNC(=O)/C=C/c2ccc3c(c2)OCO3)CC1	1.9	78.3*	·	·	·	59.3*	0.5	8.0
CCC(C)c1ccc(O)c(NC(=O)c2cccnc2)c1 (centres undefined)	-4.4	-1.4	1.6	-6.8	-9.1	·	·	·
O=C(C1=C(O)C(=O)N(CCN2CCOCC2)C1c1cccc(O)c1)c1cc2ccccc2o1 (centres undefined)	-1.7	4.6	7.1	-2.1	24.1	·	·	·
Cc1cc(C)c(S(=O)(=O)N(C2=NCCS2)S(=O)(=O)c2c(C)cc(C)cc2C)c(C)c1	-1.2	55.6*	15.0	-1.8	6.2	17.6	0.5	-3.6
CC(C)(C)OC(=O)NCc1ccc(CNC(=O)c2nc[nH]c2C(=O)NCc2ccc(CNC(=O)OC(C)(C)C)cc2)cc1	2.7	3.8	7.5	1.2	2.3	·	·	·
CCC(C)c1ccc(NC(=S)Nc2ccc(OC)cc2)cc1 (centres undefined)	6.9	53.3*	9.0	-1.2	-6.1	48.6	1.5	4.3
COc1ccc2[nH]c3c(c2c1)CCN1C(=O)C(CC(=O)NCc2ccco2)C[C@H](C(=O)N2CCCCC2)[C@@]31CCc1ccccc1 (some centres undefined)	6.7	6.8	22.1	·	·	·	·	·
C=C1C(=O)OC2CC1C(O)CC(C)=CCCC(C)=CC(O)CC2C (centres undefined)	7.3	-0.4	12.3	·	·	·	·	·
COc1ccc(OC2CCN(C(=O)Nc3ccc(C)cc3)CC2)cc1	-11.9	82.9*	3.0	-2.0	-21.9	61.3*	1.9	3.0
COc1cccc2cc(C(=O)N3CCN(c4ccc(C)cc4C)CC3)c(=O)oc12	0.1	46.9*	-14.2	3.2	13.5	32.8	0.7	8.5
Cc1noc(C)c1C(=O)N1CCN(C(=O)c2sc3cc(Cl)ccc3c2Cl)CC1	-0.1	42.4*	8.4	-4.0	0.3	14.5	-1.3	-8.3
CCOC(=O)N1CCN(C(=O)/C=C/c2cccc([N+](=O)[O-])c2)CC1	-5.7	48.4*	7.6	0.8	2.1	26.0	-0.7	-11.4
Cc1ccc(C2=NNC(=O)C(c3ccc(Cl)cc3)C2)cc1 (centres undefined)	4.0	53.2*	18.2	0.1	-10.7	39.8	0.3	8.7
CC1CN(C(=O)CCNC(=O)c2ccccc2Cl)CC(C)O1 (centres undefined)	5.3	-2.6	1.3	-3.0	0.6	·	·	·
CCN(CC)S(=O)(=O)c1ccc(Nc2ccc(-c3ccc4c(c3)OCCO4)nn2)cc1	-0.1	48.9*	-5.7	3.6	0.7	25.9	-1.2	-12.9
Cc1ccccc1NC(=O)c1nc(S(C)(=O)=O)ncc1Cl	35.2	24.5	28.3	-5.2	4.1	·	·	·
O=C(Nc1ccc(Cl)cc1)N1CCC(c2ccccc2)C1 (centres undefined)	1.8	86.8*	18.8	-0.9	-6.2	54.9*	-1.2	-7.7
SMILES	CXCR6 inh	EBI2 block	CCR6 antag	APJ ag	APJ antagonist	EBI2 conf	EBI2 ag	bGal counter
CCOC(=O)CC1C(=O)NCCN1S(=O)(=O)c1ccc(NC(C)=O)cc1 (centres undefined)	-0.3	4.5	0.1	-5.6	10.3	·	·	·
CC(C)(C)C(=O)Nc1cccc(S(=O)(=O)NC2=NCCC2)c1	-8.4	-12.4	6.9	-5.1	-4.0	·	·	·
Cc1ccc2[nH]c(C(=O)N3CCN(c4cccc(Cl)c4)CC3)cc2c1	-5.7	54.2*	-14.6	-1.8	-28.3	46.9	0.2	5.8
COCCOC(=O)c1c(NC(=O)COC(=O)Cc2cccc(OC)c2)sc(C(N)=O)c1C	-0.5	44.3*	10.3	-9.7	13.5	17.5	-1.6	-18.7
COc1cc(/C=C2\NC(=S)N(C)C2=O)ccc1O	2.1	-7.3	-2.7	-4.5	-36.0	·	·	·
CCCCn1nnnc1C(c1ccccc1OC(F)(F)F)N1CCN(C/C=C/c2ccccc2)CC1 (centres undefined)	18.8	67.9*	·	·	·	58.0*	-0.4	7.7
O=[N+]([O-])c1ccc(N=NN(CCO)CCO)cc1	1.2	5.0	10.6	-2.7	8.6	·	·	·
Cc1ccc(N(CC(=O)NCCSc2nc3ccccc3s2)S(=O)(=O)c2ccccc2)c(C)c1	7.4	45.6*	9.3	-1.7	-1.8	14.3	0.1	2.1
COc1ccc(NC(=S)Nc2cccc3cnccc23)cc1	-5.3	37.6	12.4	1.3	-34.2	·	·	·
CCCNC(=O)NS(=O)(=O)c1ccc(Cl)cc1	-1.6	-2.7	15.3	-3.8	-8.5	·	·	·
CN1C(=O)/C(=N\OC(=O)c2cccc3ccccc23)c2ccccc21	32.4	27.2	32.4	-3.1	19.9	·	·	·
CC(C)NC(=O)C1(C)CCCN1C(=O)c1cc(C#N)cs1 (centres undefined)	4.2	-4.5	·	·	·	·	·	·
Cc1c(Cc2ccc3c(c2)OCO3)sc(NC(=O)c2ccccc2)c1C(N)=O	-2.1	6.9	11.7	-0.6	-3.2	·	·	·
COc1cccc(CN(C(=O)Cc2c[nH]c3ccccc23)C(C(=O)NC2CCCCC2)c2ccc(C)o2)c1 (centres undefined)	1.3	4.9	20.9	-0.4	-17.6	·	·	·
O=C(Cn1ncc2c(=O)oc3ccccc3c21)N(Cc1ccco1)C1CCCCC1	0.0	55.6*	3.2	-0.6	7.6	29.4	0.5	8.9
COC(=O)c1cc(C(=O)NCC2CCCCC2)cc([N+](=O)[O-])c1	-24.2	-7.0	12.2	-0.3	0.9	·	·	·
C=CCOc1ccc(/C=C/C(=O)N2CCCN(S(=O)(=O)c3c(C)noc3C)CC2)cc1	-5.7	62.8*	-4.9	1.6	1.5	48.0	-1.3	-4.6
CC(NC(=O)/C=C/c1ccc(Br)cc1)c1ccccc1 (centres undefined)	-10.7	44.4*	5.2	0.6	-11.5	23.9	-0.9	-14.3
